One data set deals with FGFR4 kinase (Homo sapiens, UniProt P22455). The data set is described as follows: biochemical. In kind it is biochemical. The note with it: for inhibition at 1 µM: read-out: % inhibition against FGFR4 kinase.
For the next data set, the target named is FGFR1 (Homo sapiens, UniProt P11362). Nature of the data set: In vitro kinase assay. In kind it is biochemical. Particulars: read-out: % inhibition at 1 μM FGFR1. Put shortly: (§1)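 Test compound at 0.1 and 1 μM against each FGFR isoform with ATP at its Km concentration; percent inhibition reported.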
For another data set, the target named is FGFR2 (Homo sapiens, UniProt P21802). The data set is described as follows: In vitro kinase assay. In kind it is biochemical. The note with it: read-out: % inhibition at 1 μM FGFR2. The essentials: as §1
The target of the next data set is FGFR3 (Homo sapiens, UniProt P22607). Nature of the data set: In vitro kinase assay. The note with it: read-out: % inhibition at 1 μM FGFR3. The class given is biochemical. Put shortly:
as §1

Data set [1] in a line: Metabolic stability assay in human liver microsomes. The class given is in vitro ADME. Particulars: pH 7. In general terms: Liver microsomes are a subcellular fraction often used to study metabolism.
Data set [2] in a line: Metabolic stability assay in mouse liver microsomes. The class given is in vitro ADME. Particulars: pH 7. The essentials:
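Human or mouse liver microsomes (0.5 mg/ml) were pre-incubated 5 min at 37 °C with 1 μM test compound in 0.1 M phosphate buffer, pH 7. NADPH regenerating system was added and the mix incubated 30 min at 37 °C. Acetonitrile with internal standard stopped the reaction. Parent compound was measured by LC-MS/MS, with % remaining at 30 min versus 0 min, in duplicate.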

This note sets out measurements from PMC11044719 (Journal of Enzyme Inhibition and Medicinal Chemistry, 2024).

As a reminder, the inhibition is the percentage by which the read-out fell short of the control. As a reminder, the IC50 is the concentration needed to halve the response being measured. A high value points to a need for much substance. A word on the fraction remaining: it is the share of the starting amount still present when the sample was taken. Lower therefore signals a greater loss.

FGFR4 kinase, sequence (P22455 22-802): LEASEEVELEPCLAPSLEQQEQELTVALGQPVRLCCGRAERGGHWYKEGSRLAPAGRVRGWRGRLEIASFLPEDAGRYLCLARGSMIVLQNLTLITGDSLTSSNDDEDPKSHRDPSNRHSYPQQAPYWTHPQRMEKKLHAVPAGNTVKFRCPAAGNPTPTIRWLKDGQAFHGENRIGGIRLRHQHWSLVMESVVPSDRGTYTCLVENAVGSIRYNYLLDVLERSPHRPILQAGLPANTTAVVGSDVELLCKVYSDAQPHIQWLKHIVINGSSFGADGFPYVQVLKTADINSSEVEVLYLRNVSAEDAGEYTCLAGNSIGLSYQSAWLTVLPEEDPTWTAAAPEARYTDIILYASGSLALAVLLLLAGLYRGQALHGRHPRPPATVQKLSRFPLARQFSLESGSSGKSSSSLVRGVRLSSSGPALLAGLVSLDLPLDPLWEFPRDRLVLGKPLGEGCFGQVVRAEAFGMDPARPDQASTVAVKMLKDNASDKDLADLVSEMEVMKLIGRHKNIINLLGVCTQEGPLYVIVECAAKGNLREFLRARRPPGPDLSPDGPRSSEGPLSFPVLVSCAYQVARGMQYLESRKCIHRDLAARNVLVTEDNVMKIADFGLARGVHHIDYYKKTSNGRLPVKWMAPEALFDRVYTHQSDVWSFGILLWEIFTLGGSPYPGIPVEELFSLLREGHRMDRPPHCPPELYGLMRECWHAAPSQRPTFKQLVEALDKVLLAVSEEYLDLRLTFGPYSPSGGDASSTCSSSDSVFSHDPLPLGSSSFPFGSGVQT
FGFR3, sequence (P22607 23-806): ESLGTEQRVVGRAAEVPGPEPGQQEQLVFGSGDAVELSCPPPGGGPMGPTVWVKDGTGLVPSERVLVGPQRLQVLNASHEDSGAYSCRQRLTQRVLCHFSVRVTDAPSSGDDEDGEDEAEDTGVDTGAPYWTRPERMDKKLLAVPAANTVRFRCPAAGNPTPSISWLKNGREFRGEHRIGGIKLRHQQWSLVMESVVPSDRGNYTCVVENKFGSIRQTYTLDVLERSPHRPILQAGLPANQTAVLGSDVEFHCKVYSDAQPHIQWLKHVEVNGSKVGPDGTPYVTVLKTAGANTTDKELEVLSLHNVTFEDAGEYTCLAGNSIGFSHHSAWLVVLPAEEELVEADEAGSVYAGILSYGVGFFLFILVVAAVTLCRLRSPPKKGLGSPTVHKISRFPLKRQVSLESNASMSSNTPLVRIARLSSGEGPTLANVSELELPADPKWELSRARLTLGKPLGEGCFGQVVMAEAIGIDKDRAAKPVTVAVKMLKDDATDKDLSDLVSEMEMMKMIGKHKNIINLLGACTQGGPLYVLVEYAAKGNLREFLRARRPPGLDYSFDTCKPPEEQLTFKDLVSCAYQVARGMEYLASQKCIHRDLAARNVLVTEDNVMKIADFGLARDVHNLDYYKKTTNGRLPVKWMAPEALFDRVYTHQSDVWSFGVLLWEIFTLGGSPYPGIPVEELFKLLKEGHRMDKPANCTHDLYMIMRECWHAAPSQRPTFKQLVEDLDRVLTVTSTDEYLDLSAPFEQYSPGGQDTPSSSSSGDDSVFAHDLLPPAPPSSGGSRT
FGFR1, sequence (P11362 22-822): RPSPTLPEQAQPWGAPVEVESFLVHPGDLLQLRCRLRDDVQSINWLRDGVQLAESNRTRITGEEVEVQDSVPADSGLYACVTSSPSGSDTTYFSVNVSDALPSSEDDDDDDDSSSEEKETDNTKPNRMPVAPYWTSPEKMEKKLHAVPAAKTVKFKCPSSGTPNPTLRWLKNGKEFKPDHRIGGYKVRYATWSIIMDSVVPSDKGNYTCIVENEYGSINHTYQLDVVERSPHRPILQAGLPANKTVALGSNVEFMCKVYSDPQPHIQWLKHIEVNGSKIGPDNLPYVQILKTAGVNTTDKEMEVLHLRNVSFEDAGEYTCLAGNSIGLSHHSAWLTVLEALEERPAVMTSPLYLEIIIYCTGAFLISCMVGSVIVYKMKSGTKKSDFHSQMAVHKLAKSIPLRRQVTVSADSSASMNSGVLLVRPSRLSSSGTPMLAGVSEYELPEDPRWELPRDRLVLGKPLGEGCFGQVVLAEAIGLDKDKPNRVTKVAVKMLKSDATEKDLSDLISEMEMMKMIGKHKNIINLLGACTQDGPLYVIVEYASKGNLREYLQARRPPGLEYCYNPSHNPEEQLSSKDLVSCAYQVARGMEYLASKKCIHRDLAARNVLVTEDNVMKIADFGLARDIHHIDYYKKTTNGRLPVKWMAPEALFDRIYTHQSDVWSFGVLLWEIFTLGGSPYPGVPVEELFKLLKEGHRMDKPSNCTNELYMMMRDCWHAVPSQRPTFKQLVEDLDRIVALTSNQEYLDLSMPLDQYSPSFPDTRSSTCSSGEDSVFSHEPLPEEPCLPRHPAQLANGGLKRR
FGFR2, sequence (P21802 22-821): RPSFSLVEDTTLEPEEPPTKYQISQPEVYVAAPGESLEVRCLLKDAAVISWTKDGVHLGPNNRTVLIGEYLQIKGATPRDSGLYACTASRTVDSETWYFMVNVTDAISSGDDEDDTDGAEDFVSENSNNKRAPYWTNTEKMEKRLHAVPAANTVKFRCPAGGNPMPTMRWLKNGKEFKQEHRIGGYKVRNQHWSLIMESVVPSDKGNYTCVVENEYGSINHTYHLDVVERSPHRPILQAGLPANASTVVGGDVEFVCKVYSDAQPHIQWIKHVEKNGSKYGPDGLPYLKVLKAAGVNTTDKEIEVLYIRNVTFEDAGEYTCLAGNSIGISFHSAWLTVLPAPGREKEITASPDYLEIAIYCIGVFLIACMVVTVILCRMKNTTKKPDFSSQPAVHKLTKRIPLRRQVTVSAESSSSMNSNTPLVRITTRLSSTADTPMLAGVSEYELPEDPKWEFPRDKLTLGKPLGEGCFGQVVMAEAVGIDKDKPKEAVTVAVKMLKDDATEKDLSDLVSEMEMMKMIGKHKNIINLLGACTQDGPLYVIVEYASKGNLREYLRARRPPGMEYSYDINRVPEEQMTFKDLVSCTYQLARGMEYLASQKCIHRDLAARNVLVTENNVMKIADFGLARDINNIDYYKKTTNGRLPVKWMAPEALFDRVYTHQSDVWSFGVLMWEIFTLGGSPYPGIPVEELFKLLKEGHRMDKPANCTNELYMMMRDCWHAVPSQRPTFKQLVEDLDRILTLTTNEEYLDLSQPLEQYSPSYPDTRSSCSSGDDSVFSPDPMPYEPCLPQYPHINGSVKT

For the molecule `C=CC(=O)Nc1ccccc1C(=O)Nc1ccc(C#Cc2cccc3ccccc23)nn1` [4l, 2-Acrylamido-N-(6-(naphthalen-1-ylethynyl)pyridazin-3-yl)benzamide], at FGFR4 kinase, the inhibition at 1 µM was found to be 17%.

On to `C=CC(=O)Nc1ccccc1C(=O)Nc1ccc(C#CCOc2cccc(OC)c2)nn1` [4m, 2-Acrylamido-N-(6–(3-(3-methoxyphenoxy)prop-1-yn-1-yl)pyridazin-3-yl)benzamide], for which the inhibition at 1 µM on FGFR4 kinase was 37%. Take `C=CC(=O)N[C@H]1CCOC[C@H]1Nc1ncc2cc(-c3c(Cl)c(OC)cc(OC)c3Cl)ccc2n1` [BLU554, fisogatinib, reference compound]: the inhibition at 1 µM at FGFR4 kinase came to 97%; at FGFR1, 29%; at FGFR2, 11%; at FGFR3 it was 10%. Take `C=CC(=O)Nc1ccccc1C(=O)Nc1ccccn1` [2b, 2-Acrylamido-N-(pyridin-2-yl)benzamide]: the inhibition at 1 µM at FGFR4 kinase was determined as 9%. On the same count and under the same terms, the figure for `C=CC(=O)Nc1ccccc1C(=O)Nc1ccc(C#Cc2cc(OC)cc(OC)c2)nn1` [4f, 2-Acrylamido-N-(6-((3,5-dimethoxyphenyl)ethynyl)pyridazin-3-yl)benzamide] is 80%; for `C=CC(=O)Nc1ccccc1C(=O)Nc1cccnn1` [2a, 2-Acrylamido-N-(pyridazin-3-yl)benzamide] it is 21%; for `C=CC(=O)Nc1ccccc1C(=O)Nc1ccc(C#Cc2cccnc2)nn1` [4j, 2-Acrylamido-N-(6-(pyridin-3-ylethynyl)pyridazin-3-yl)benzamide] it is 13%. Regarding `C=CC(=O)Nc1ccccc1C(=O)Nc1ccc(C#CCN(C)C)nn1` [4a, 2-Acrylamido-N-(6–(3-(dimethylamino)prop-1-yn-1-yl)pyridazin-3-yl)benzamide], the inhibition at 1 µM at FGFR4 kinase came out at 10%. As to `C=CC(=O)Nc1ccccc1C(=O)Nc1ccc(C#CCOC)nn1` [4b, 2-Acrylamido-N-(6–(3-methoxyprop-1-yn-1-yl)pyridazin-3-yl)benzamide], the inhibition at 1 µM on FGFR4 kinase was found to be 47%.

Regarding `C=CC(=O)Nc1ccccc1C(=O)Nc1cccnc1` [2c, 2-Acrylamido-N-(pyridin-3-yl)benzamide], at FGFR4 kinase, the inhibition at 1 µM stood at 7%. On to `C=CC(=O)Nc1ccccc1C(=O)Nc1ncccn1` [2d, 2-Acrylamido-N-(pyrimidin-2-yl)benzamide], for which the inhibition at 1 µM at FGFR4 kinase is 6%. Turning to `C=CC(=O)Nc1ccccc1C(=O)Nc1ccc(C#Cc2ccc(N(C)C)cc2)nn1` [4h, 2-Acrylamido-N-(6-((4-(dimethylamino)phenyl)ethynyl)pyridazin-3-yl)benzamide], on FGFR4 kinase, the inhibition at 1 µM was 92%.

In the case of `C#Cc1ccc(NC(=O)c2ccccc2NC(=O)C=C)nn1` [2i, 2-Acrylamido-N-(6-ethynylpyridazin-3-yl)benzamide], the inhibition at 1 µM at FGFR4 kinase is 49%. For the molecule `C=CC(=O)Nc1ccccc1C(=O)Nc1cnccn1` [2f, 2-Acrylamido-N-(pyrazin-2-yl)benzamide], the inhibition at 1 µM at FGFR4 kinase turned out to be 9%. `C=CC(=O)Nc1ccccc1C(=O)Nc1ccc(C#Cc2cccc(N(C)C)c2)nn1` [4g, 2-Acrylamido-N-(6-((3-(dimethylamino)phenyl)ethynyl)pyridazin-3-yl)benzamide]: on FGFR4 kinase, the inhibition at 1 µM worked out at 59%. For the molecule `C=CC(=O)Nc1ccccc1C(=O)Nc1ccc(C#Cc2ccccc2)nn1` [4i, 2-Acrylamido-N-(6-(phenylethynyl)pyridazin-3-yl)benzamide], on FGFR4 kinase, the IC50 came to 235 nM and the inhibition at 1 µM was determined as 91%. With `CCC(=O)Nc1ccccc1C(=O)Nc1ccc(C#Cc2ccc(OC)cc2)nn1` [4t, N-[6-[2–(4-methoxyphenyl)ethynyl]pyridazin-3-yl]-2-(propanoylamino)benzamide], the inhibition at 1 µM on FGFR4 kinase was 0%. On to `C#Cc1ccc(NC(=O)c2ccccc2NC(=O)C=C)cn1` [2h, 2-Acrylamido-N-(6-ethynylpyridin-3-yl)benzamide], for which the inhibition at 1 µM at FGFR4 kinase was 44%. On to `C=CC(=O)Nc1ccccc1C(=O)Nc1ncnc2ccccc12` [2l, 2-Acrylamido-N-(quinazolin-4-yl)benzamide], for which the inhibition at 1 µM on FGFR4 kinase turned out to be 0%. Regarding `C=CC(=O)Nc1ccccc1C(=O)Nc1ccc(CCc2cccc(N(C)C)c2)nn1` [4q, 2-Acrylamido-N-(6–(3-(dimethylamino)phenethyl)pyridazin-3-yl)benzamide], on FGFR4 kinase, the inhibition at 1 µM turned out to be 13%. The same measure, in the same setting: the figure for `C=CC(=O)Nc1ccccc1C(=O)Nc1ccc(C#CC2CCCCC2)nn1` [4k, 2-Acrylamido-N-(6-(cyclohexylethynyl)pyridazin-3-yl)benzamide] is 25%; for `C=CC(=O)Nc1ccccc1C(=O)Nc1n[nH]c2ccccc12` [2k, 2-Acrylamido-N-(1H-indazol-3-yl)benzamide] it is 4%. Same read-out and setting: the figure for `C=CC(=O)Nc1ccccc1C(=O)Nc1ccc(CCc2cccc(OC)c2)nn1` [4p, 2-Acrylamido-N-(6–(3-methoxyphenethyl)pyridazin-3-yl)benzamide] is 26%.

Take `C=CC(=O)Nc1ccccc1C(=O)Nc1ccncn1` [2e, 2-Acrylamido-N-(pyrimidin-4-yl)benzamide]: the inhibition at 1 µM at FGFR4 kinase was determined as 12%. Turning to `C=CC(=O)Nc1ccccc1C(=O)Nc1cc(C)on1` [2j, 2-Acrylamido-N-(5-methylisoxazol-3-yl)benzamide], at FGFR4 kinase, the inhibition at 1 µM was determined as 5%. In the case of `C=CC(=O)Nc1ccccc1C(=O)Nc1ccc(Oc2cccc(OC)c2)nn1` [4n, 2-Acrylamido-N-(6–(3-methoxyphenoxy)pyridazin-3-yl)benzamide], the inhibition at 1 µM at FGFR4 kinase came out at 7%. As for `C=CC(=O)Nc1ccccc1C(=O)Nc1ccc(C#Cc2ccc3c(c2)OCO3)nn1` [4s, 2-Acrylamido-N-(6–(2-(1,3-benzodioxol-5-yl)ethynyl)pyridazin-3-yl)benzamide], at FGFR4 kinase, the IC50 worked out at 319 nM and the inhibition at 1 µM is 92%. Besides, the fraction remaining at 0.5 h, 1 μM in data set [1] is 62.1%. In addition, the amount remaining at 0.5 h, 1 μM in data set [2] was 53.9%. With `C=CC(=O)Nc1ccccc1C(=O)Nc1ccc(C#Cc2ccc(OC)cc2)nn1` [4c, 2-Acrylamido-N-(6-((4-methoxyphenyl)ethynyl)pyridazin-3-yl)benzamide], at FGFR4 kinase, the IC50 was 33 nM. The “fold more potent than staurosporin (IC50)” value on FGFR4 kinase came out at 5 fold. In addition, the “fold improvement of IC50 compared to that of other derivatives” value at FGFR4 kinase (FGFR4 IC50 compared with other derivatives of Table 3) is roughly 10 fold. The inhibition at 1 µM came to 97% on FGFR4 kinase and 0% on FGFR3. Further, the share remaining at 0.5 h, 1 μM was determined as 7.5% in data set [1] and 25.2% in data set [2]. For `C=CC(=O)Nc1ccccc1C(=O)Nc1ccc(-c2cccc(OC)c2)nn1` [4o, 2-Acrylamido-N-(6–(3-methoxyphenyl)pyridazin-3-yl)benzamide], the inhibition at 1 µM at FGFR4 kinase is 39%. Consider `C=CC(=O)Nc1ccccc1C(=O)Nc1ccc(C#Cc2cccc(OC)c2)nn1` [4d, 2-Acrylamido-N-(6-((3-methoxyphenyl)ethynyl)pyridazin-3-yl)benzamide], for which, at FGFR4 kinase, the IC50 was 424 nM and the inhibition at 1 µM is 86%. Regarding `C=CC(=O)Nc1ccccc1C(=O)Nc1ccc(C#Cc2ccccc2OC)nn1` [4e, 2-Acrylamido-N-(6-((2-methoxyphenyl)ethynyl)pyridazin-3-yl)benzamide], the inhibition at 1 µM at FGFR4 kinase is 42%. On the same count and under the same terms, the result for `C=CC(=O)Nc1ccccc1C(=O)Nc1ccc(Cl)nn1` [2g, 2-Acrylamido-N-(6-chloropyridazin-3-yl)benzamide] reads 30%.
